Test results taken from ChEMBL document CHEMBL3580605, “Melampodium leucanthum, a source of cytotoxic sesquiterpenes with antimitotic activities” (J Nat Prod, 2015).
The source made the active and inactive calls. The rule behind the calls is not given here.

Assays:
DU-145 [1] = assay: Selectivity index, ratio of IC50 for human PC3 cells to IC50 for human DU145 cells; assay type: functional
How it was run: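 Ratio of SRB IC50 values from PC-3 and DU 145 prostate cells, each measured by 4-parameter nonlinear regression of triplicate concentration-response data.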

PC-3 [2] = assay: Growth inhibition of human PC3 cells by sulforhodamine B assay; assay type: functional, cell-based
How it was run: (§1)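 SRB assay. DU 145 cells were grown in IMEM with 10% FBS and gentamicin, PC-3 in RPMI 1640 with 10% FBS and gentamicin, and HeLa in BME with 10% FBS and gentamicin. Cytotoxicity was read as a fall in cell density below the density at the time of drug addition. Each concentration was tested in triplicate, n = 2–9 independent experiments. IC50 is the concentration giving 50% inhibition of proliferation versus vehicle control, interpolated from a 4-parameter nonlinear regression; mean ± SE.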

DU-145 [3] = assay: Growth inhibition of human DU145 cells by sulforhodamine B assay; assay type: functional, cell-based; how it was run: as §1
DU-145 [4] = assay: Induction of apoptosis in human DU145 cells assessed as increase in PARP cleavage at 10 uM after 24 hrs by immunoblotting method; assay type: functional, cell-based
How it was run: (§2)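 HeLa and DU 145 cells were given vehicle, BI2536 (100 nM) or test compounds (10 µM) for 24 h. Lysed with protease inhibitors; equal protein run on SDS-PAGE, transferred to PVDF, and probed for cleaved PARP (1:1000) with actin as loading control; ECL detection.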

DU-145 [5] = assay: Inhibition of colony formation of human DU145 cells incubated for 4 hrs followed by drug wash-out and measured after 14 days post drug wash-out by crystal violet staining based clonogenic assay; assay type: functional, cell-based
How it was run: (§3)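 300 DU 145 cells were allowed to adhere, then exposed to vehicle (0.5% DMSO final) or compound for 4 h. Washed with DPBS and regrown in fresh medium. Fixed and stained with 0.5% crystal violet in 10% methanol; colonies counted. Legend states 9 days, methods 14 days. One-way ANOVA with Dunnett's post-hoc test; n = 2–9 experiments.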

HeLa [6] = assay: Inhibition of PLK1 protein accumulation in human HeLa cells at 10 uM by immunoblotting method; assay type: functional, cell-based
How it was run: (§4)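 HeLa and DU 145 cells were given vehicle, 100 nM BI 2536 or 10 µM test compounds. Lysed and immunoblotted for total PLK1 and phospho-Thr210-PLK1.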

PC-3 [7] = assay: Induction of monopolar mitotic spindles in human PC3 cells at 25 uM incubated for 18 hrs by indirect immunofluorescence microscopy; assay type: functional, cell-based
How it was run: (§5)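 Cells adhered overnight on glass coverslips, then were treated for 18 h. They were fixed in cold methanol (4 °C, 5 min) and blocked with 10% bovine calf serum for 20 min. Stained with monoclonal anti-β-tubulin (1:400, 2 h, 37 °C), then FITC anti-mouse IgG (1:200, 1 h, 37 °C), and 0.1 µg/mL DAPI. Spindles scored by indirect immunofluorescence; BI2536 at 100 nM served as positive control.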

PC-3 [8] = assay: Induction of aberrant bipolar mitotic spindles in human PC3 cells at 25 uM incubated for 18 hrs by indirect immunofluorescence microscopy; assay type: functional, cell-based; how it was run: as §5
HeLa [9] = assay: Induction of monopolar mitotic spindles in human HeLa cells at 25 uM incubated for 18 hrs by indirect immunofluorescence microscopy; assay type: functional, cell-based; how it was run: as §5
HeLa [10] = assay: Induction of aberrant bipolar mitotic spindles in human HeLa cells at 25 uM incubated for 18 hrs by indirect immunofluorescence microscopy; assay type: functional, cell-based; how it was run: as §5
Tubulin (Sus scrofa) [11] = molecular target: T1, Tubulin (Sus scrofa) (UniProt P02554+P02550); assay: Inhibition of porcine tubulin polymerization at 10 uM incubated for 1 hr by turbidimetry; assay type: protein assay
T1 sequence (P02550 whole entry, looked up): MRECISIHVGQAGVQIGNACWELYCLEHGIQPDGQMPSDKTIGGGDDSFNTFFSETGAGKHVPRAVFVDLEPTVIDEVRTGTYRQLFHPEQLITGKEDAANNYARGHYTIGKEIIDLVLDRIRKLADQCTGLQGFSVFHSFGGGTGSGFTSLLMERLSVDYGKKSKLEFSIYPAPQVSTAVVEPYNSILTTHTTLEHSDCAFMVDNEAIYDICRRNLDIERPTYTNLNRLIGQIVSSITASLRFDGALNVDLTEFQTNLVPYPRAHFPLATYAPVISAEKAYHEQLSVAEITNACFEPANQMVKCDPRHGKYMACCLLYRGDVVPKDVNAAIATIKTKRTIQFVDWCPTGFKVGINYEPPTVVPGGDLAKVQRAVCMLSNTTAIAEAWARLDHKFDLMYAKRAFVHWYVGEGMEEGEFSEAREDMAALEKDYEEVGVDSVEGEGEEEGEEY
T1 sequence (P02554 whole entry, looked up): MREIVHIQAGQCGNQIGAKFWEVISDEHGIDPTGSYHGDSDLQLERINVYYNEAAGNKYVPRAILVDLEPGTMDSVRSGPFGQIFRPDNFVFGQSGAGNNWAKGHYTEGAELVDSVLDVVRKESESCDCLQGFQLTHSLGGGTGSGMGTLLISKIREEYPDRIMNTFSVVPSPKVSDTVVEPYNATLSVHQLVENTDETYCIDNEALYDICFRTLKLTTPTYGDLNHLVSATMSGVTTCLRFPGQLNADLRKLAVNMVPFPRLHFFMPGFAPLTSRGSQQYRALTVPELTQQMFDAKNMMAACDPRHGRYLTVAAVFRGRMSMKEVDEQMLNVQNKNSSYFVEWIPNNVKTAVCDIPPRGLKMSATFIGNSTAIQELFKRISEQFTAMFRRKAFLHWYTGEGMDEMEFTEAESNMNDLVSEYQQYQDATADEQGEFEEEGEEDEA

[12] = molecular target: Serine/threonine-protein kinase PLK1 (Homo sapiens) (UniProt P53350); assay: Inhibition of PLK1 Thr210 phosphorylation in human DU145 cells at 10 uM by immunoblotting method; assay type: cell-based; details: DU-145; how it was run: as §4
Sequence of Serine/threonine-protein kinase PLK1 (Homo sapiens) (P53350 whole entry): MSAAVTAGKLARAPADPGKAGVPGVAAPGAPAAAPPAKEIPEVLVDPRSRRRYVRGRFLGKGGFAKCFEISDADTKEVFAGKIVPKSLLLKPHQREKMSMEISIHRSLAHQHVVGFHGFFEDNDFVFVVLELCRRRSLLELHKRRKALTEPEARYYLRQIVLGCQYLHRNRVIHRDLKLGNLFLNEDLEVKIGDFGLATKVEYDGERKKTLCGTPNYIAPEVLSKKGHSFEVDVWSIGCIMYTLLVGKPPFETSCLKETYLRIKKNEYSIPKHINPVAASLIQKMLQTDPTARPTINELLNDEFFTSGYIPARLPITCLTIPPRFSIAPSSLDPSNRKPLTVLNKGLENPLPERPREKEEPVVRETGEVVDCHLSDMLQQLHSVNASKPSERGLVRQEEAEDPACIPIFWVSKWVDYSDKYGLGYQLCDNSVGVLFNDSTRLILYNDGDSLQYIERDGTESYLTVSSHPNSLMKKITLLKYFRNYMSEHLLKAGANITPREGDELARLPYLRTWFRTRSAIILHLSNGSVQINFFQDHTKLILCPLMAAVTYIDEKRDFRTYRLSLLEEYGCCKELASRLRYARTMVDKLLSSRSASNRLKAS

SK-OV-3 [13] = assay: Growth inhibition of human SKOV3-MDR1-M6/6 cells by sulforhodamine B assay; assay type: functional, cell-based
How it was run: (§6)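 Isogenic ovarian pair: parental SK-OV-3 and its Pgp-expressing single-cell clone SK-OV-3/MDR-1-M6/6, tested by SRB assay. IC50 is interpolated from a 4-parameter nonlinear regression against vehicle control. Rr = IC50 in M6/6 divided by IC50 in SK-OV-3.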

HeLa [14] = assay: Growth inhibition of human HeLa cells by sulforhodamine B assay; assay type: functional, cell-based; how it was run: as §1
DU-145 [15] = assay: Inhibition of colony formation of human DU145 cells at 5 to 20 uM incubated for 4 hrs followed by drug wash-out and measured after 9 days post drug wash-out by crystal violet staining based clonogenic assay; assay type: functional, cell-based; how it was run: as §3
SK-OV-3 [16] = assay: Growth inhibition of human SKOV3 cells by sulforhodamine B assay; assay type: functional, cell-based; how it was run: as §6
SK-OV-3 [17] = assay: Resistance index, ratio of IC50 for human SKOV3-MDR1-M6/6 cells to IC50 for human SKOV3 cells; assay type: functional; how it was run: as §6
HeLa [18] = assay: Induction of apoptosis in human HeLa cells assessed as increase in PARP cleavage at 10 uM after 24 hrs by immunoblotting method; assay type: functional, cell-based; how it was run: as §2
A10 = assay: Growth inhibition of rat A10 cells by sulforhodamine B assay; assay type: cell-based
[19] = molecular target: Serine/threonine-protein kinase PLK1 (Homo sapiens) (UniProt P53350); assay: Inhibition of PLK1 Thr210 phosphorylation in human HeLa cells at 10 uM by immunoblotting method; assay type: cell-based; how it was run: as §4
DU-145 [20] = assay: Inhibition of PLK1 protein accumulation in human DU145 cells at 10 uM by immunoblotting method; assay type: functional, cell-based; how it was run: as §4
HeLa [21] = assay: Induction of aberrant bipolar mitotic spindles in human HeLa cells at 10 uM incubated for 18 hrs by indirect immunofluorescence microscopy; assay type: functional, cell-based; how it was run: as §5
PC-3 [22] = assay: Induction of aberrant bipolar mitotic spindles in human PC3 cells at 10 uM incubated for 18 hrs by indirect immunofluorescence microscopy; assay type: functional, cell-based; how it was run: as §5
PC-3 [23] = assay: Induction of cell cycle arrest in human PC3 cells at 1.5 uM to 5 uM incubated for 18 hrs by flow cytometry method; assay type: functional, cell-based
How it was run: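 PC-3 cells were treated with vehicle (DMSO) or compound for 18 h. Stained with Krishan's reagent (propidium iodide), and DNA content read by flow cytometry for cell cycle distribution.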

HeLa [24] = assay: Induction of monopolar mitotic spindles in human HeLa cells at 10 uM incubated for 18 hrs by indirect immunofluorescence microscopy; assay type: functional, cell-based; how it was run: as §5
PC-3 [25] = assay: Induction of monopolar mitotic spindles in human PC3 cells at 10 uM incubated for 18 hrs by indirect immunofluorescence microscopy; assay type: functional, cell-based; how it was run: as §5
Tubulin (Sus scrofa) [26] = molecular target: T1, Tubulin (Sus scrofa); assay: Inhibition of porcine tubulin polymerization at 10 to 100 uM incubated for 1 hr by turbidimetry; assay type: protein assay
PC-3 [27] = assay: Induction of monopolar mitotic spindles in human PC3 cells at 7.5 uM incubated for 18 hrs by indirect immunofluorescence microscopy; assay type: functional, cell-based; how it was run: as §5
HeLa [28] = assay: Induction of monopolar mitotic spindles in human HeLa cells at 7.5 uM incubated for 18 hrs by indirect immunofluorescence microscopy; assay type: functional, cell-based; how it was run: as §5
PC-3 [29] = assay: Induction of aberrant bipolar mitotic spindles in human PC3 cells at 7.5 uM incubated for 18 hrs by indirect immunofluorescence microscopy; assay type: functional, cell-based; how it was run: as §5
HeLa [30] = assay: Induction of aberrant bipolar mitotic spindles in human HeLa cells at 7.5 uM incubated for 18 hrs by indirect immunofluorescence microscopy; assay type: functional, cell-based; how it was run: as §5
DU-145 [31] = assay: Inhibition of PLK1 protein accumulation in human DU145 cells at 100 nM by immunoblotting method; assay type: functional, cell-based; how it was run: as §4
PC-3 [32] = assay: Induction of monopolar mitotic spindles in human PC3 cells at 100 nM incubated for 18 hrs by indirect immunofluorescence microscopy; assay type: functional, cell-based; how it was run: as §5
HeLa [33] = assay: Inhibition of PLK1 protein accumulation in human HeLa cells at 100 nM by immunoblotting method; assay type: functional, cell-based; how it was run: as §4
HeLa [34] = assay: Induction of apoptosis in human HeLa cells assessed as increase in PARP cleavage at 100 nM after 24 hrs by immunoblotting method; assay type: functional, cell-based; how it was run: as §2
DU-145 [35] = assay: Induction of apoptosis in human DU145 cells assessed as increase in PARP cleavage at 100 nM after 24 hrs by immunoblotting method; assay type: functional, cell-based; how it was run: as §2
HeLa [36] = assay: Induction of monopolar mitotic spindles in human HeLa cells at 100 nM incubated for 18 hrs by indirect immunofluorescence microscopy; assay type: functional, cell-based; how it was run: as §5

| IC50 (PC-3 [2]) [nM] | IC50 (DU-145 [3]) [nM] | inhibition (Tubulin (Sus scrofa) [11]) | inhibition [12] | IC50 (SK-OV-3 [13]) [nM] | IC50 (HeLa [14]) [nM] | IC50 (SK-OV-3 [16]) [nM] | inhibition [19] | Compound | Activity (DU-145 [4]) | inhibition (DU-145 [5]) | inhibition (HeLa [6]) | Ratio IC50 (SK-OV-3 [17]) | Activity (HeLa [18]) | IC50 (A10) [nM] | inhibition (DU-145 [20]) | other results |
| --- | --- | --- | --- | --- | --- | --- | --- | --- | --- | --- | --- | --- | --- | --- | --- | --- |
| 670 | 180 | – | – | – | – | – | – | C=C1C(=O)O[C@H]2[C@H]1[C@H](OC(=O)[C@@]1(C)O[C@H]1C)[C@@H](OC(C)=O)[C@@]1(C(=O)OC)C=CC=C(C)[C@H]21 | – | – | – | – | – | – | – | Ratio IC50 (DU-145 [1]): 3.7 |
| 8700 | 5900 | Active | inactive | 4400 | 3800 | 1700 | inactive | C=C1C(=O)O[C@H]2[C@H]1[C@H](OC(=O)[C@@]1(C)O[C@H]1C)[C@H](OC(C)=O)/C(C(=O)OC)=C\C[C@@H](O)[C@]1(C)O[C@H]21 | Active | Dose-dependent effect | inactive | 2.6 | Active | 3000 | inactive | Activity (PC-3 [7]): Active; Activity (PC-3 [8]): Active; Activity (HeLa [9]): Active; Activity (HeLa [10]): Active; inhibition (DU-145 [15]): Active |
| 1700 | 1800 | – | inactive | 1400 | 1700 | 570 | inactive | C=C1C(=O)O[C@H]2[C@H]1[C@H](OC(=O)[C@@]1(C)O[C@H]1C)[C@H](OC(C)=O)/C(C(=O)OC)=C\C=C/[C@]1(C)O[C@H]21 | Active | Dose-dependent effect | inactive | 2.5 | Active | 1700 | inactive | Activity (HeLa [21]): Active; Activity (PC-3 [22]): Active; Activity (PC-3 [23]): inactive; Activity (HeLa [24]): Active; Activity (PC-3 [25]): Active; inhibition (Tubulin (Sus scrofa) [26]): Active |
| 40 | 4 | – | – | 1010 | 3.5 | 6.2 | – | CC(=O)O[C@H]1C(=O)[C@@]2(C)[C@H]([C@H](OC(=O)c3ccccc3)[C@]3(O)C[C@H](OC(=O)[C@H](O)[C@@H](NC(=O)c4ccccc4)c4ccccc4)C(C)=C1C3(C)C)[C@]1(OC(C)=O)CO[C@@H]1C[C@@H]2O [PACLITAXEL] | – | – | – | 162.9 | – | – | – | – |
| 3100 | 2600 | Active | inactive | 2000 | 1900 | 820 | inactive | C=C1C(=O)O[C@H]2[C@H]1[C@H](OC(=O)[C@@]1(C)O[C@H]1C)[C@H](OC(C)=O)/C(C(=O)OC)=C\[C@H]1O[C@H]1[C@]1(C)O[C@H]21 | Active | Dose-dependent effect | inactive | 2.4 | Active | 1100 | inactive | Activity (PC-3 [27]): Active; Activity (HeLa [28]): Active; Activity (PC-3 [29]): Active; Activity (HeLa [30]): Active |
| – | – | – | – | – | – | – | – | CC[C@@H]1C(=O)N(C)c2cnc(Nc3ccc(C(=O)NC4CCN(C)CC4)cc3OC)nc2N1C1CCCC1 | – | – | – | – | – | – | – | inhibition (DU-145 [31]): Active; Activity (PC-3 [32]): Active; inhibition (HeLa [33]): Active; Activity (HeLa [34]): Active; Activity (DU-145 [35]): Active; Activity (HeLa [36]): Active |
